Experiments:
Cytochrome P450 2C8 = biological target: T1, Cytochrome P450 2C8 (Homo sapiens, UniProt P10632); assay: Inhibition of CYP2C8 (unknown origin); assay type: ADME
T1 sequence (P10632 whole entry): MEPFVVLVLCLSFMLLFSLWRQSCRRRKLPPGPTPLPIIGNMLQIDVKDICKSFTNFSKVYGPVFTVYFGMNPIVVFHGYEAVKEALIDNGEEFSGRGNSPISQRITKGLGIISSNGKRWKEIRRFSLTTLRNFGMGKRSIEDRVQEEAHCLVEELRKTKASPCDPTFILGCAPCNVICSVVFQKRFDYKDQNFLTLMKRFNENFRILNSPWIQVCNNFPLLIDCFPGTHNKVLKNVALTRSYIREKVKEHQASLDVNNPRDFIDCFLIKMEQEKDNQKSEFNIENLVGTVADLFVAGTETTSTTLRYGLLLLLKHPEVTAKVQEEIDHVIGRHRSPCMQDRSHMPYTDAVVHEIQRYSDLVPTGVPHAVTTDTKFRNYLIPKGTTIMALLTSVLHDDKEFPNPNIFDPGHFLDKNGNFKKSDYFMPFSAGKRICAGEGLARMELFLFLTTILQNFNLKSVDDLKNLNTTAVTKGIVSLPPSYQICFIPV

[1] = Metabolic stability in monkey liver microsomes after 30 mins; assay type: ADME, Macaca mulatta, Microsome; settings: rhesus monkey, read-out: Stability
[2] = Drug uptake in tumor of athymic mouse xenografted with human MCF7 cells at 100 mg/kg, po after 4 hrs; assay type: ADME, organism-based, Neoplasm; design: dose 100 mg/kg, route oral; settings: read-out: Drug uptake
Mus musculus [3] = assay: In vivo inhibition of mTORC2-mediated phosphorylation of AKT at […] in human PC3 cells xenografted into athymic nude mouse at 100 mg/kg, po after 32 hrs by Western blotting analysis relative to control; assay type: functional; settings: PC-3, 32 h
Method in brief: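 Human PC-3 cells were implanted subcutaneously into the hindflank of male nude mice aged 5−8 weeks, at 3 × 10^6 cells (passages 10−14, >95% viability) in ice-cold HBSS. At a tumor size of 200−500 mg, mice got one oral 100 mg/kg dose. Tumors were taken at 1, 4, 8, 16, 24 and 32 h. Lysates (n = 5 per group) were pooled, and phospho-AKT (T308) was read by Western blot, normalized to α-tubulin.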

Mus musculus [4] = assay: In vivo inhibition of mTORC1-mediated phosphorylation of pS6 at (serine 240/244) in human MCF7 cells xenografted into athymic nude mouse at 100 mg/kg, po after 8 hrs by Western blotting analysis relative to control; assay type: functional; settings: MCF7, 8 h
Method in brief: (§1)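 MCF-7 cells (DMEM, 10% FBS) were implanted subcutaneously at 5 × 10^6 cells in 50% cold HBSS/50% growth-factor-reduced matrigel into the hindflank of 5−8 week old female nude mice. At tumor size 40−150 mg, mice received a single oral dose of 100 mg/kg. Tumor lysates were pooled per group. Phospho-AKT (S473, T308), p70S6K (T389), S6 (S240/244) and 4E-BP1 (T37/46) were measured by Western blot normalized to α-tubulin.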

[5] = Cmax in CD rat at 3 mg/kg, iv; assay type: ADME, organism-based; design: dose 3 mg/kg, route intravenous; settings: in vivo
Method in brief: (§2)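 Single-dose PK: female athymic nude mice (10 mg/kg), female CD rats and male beagle dogs (3 mg/kg), male cynomolgus monkeys (3 mg/kg), given iv and by oral gavage. Solution in EPW (5% ethanol/45% PEG400/water), with 1:2 HCl (m/m) for mouse, rat and dog and 1:1.5 HCl (m/m) for monkey. Plasma levels followed over 24 h.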

[6] = Plasma concentration in athymic mouse plasma xenografted with human MCF7 cells at 100 mg/kg, po after 4 hrs; assay type: ADME, organism-based; design: dose 100 mg/kg, route oral
Method in brief: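 MCF-7 cells (5 × 10^6 in 50% cold HBSS/50% growth-factor-reduced Matrigel) implanted subcutaneously in the hindflank of 5−8-week-old female nude mice. When tumors reached 40−150 mg, mice received a single oral dose. Plasma exposure was measured after dosing, and scheduled takedown was at 4 h.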

Mus musculus [7] = assay: In vivo inhibition of mTORC1-mediated phosphorylation of 4EBP1 at ([…]) in human PC3 cells xenografted into athymic nude mouse at 100 mg/kg, po after 16 hrs by Western blotting analysis relative to control; assay type: functional; settings: PC-3, 16 h
Method in brief: (§3)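 PC-3 cells grown in DMEM with 20% FBS were implanted subcutaneously at 3 × 10^6 cells in ice-cold HBSS into the hindflank of 5−8 week old male nude mice. At tumor size 200−500 mg, mice received a single oral dose of 100 mg/kg. Plasma and tumors were collected at 1, 4, 8, 16, 24 and 32 h. Tumor lysates from each group (n = 5) were pooled. Phospho-proteins were quantified by Western blot and normalized to α-tubulin.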

[8] = biological target: Tyrosine-protein kinase JAK2 (Homo sapiens, UniProt O60674); assay: Inhibition of JAK2 (unknown origin)
Mus musculus [9] = assay: In vivo inhibition of mTORC1-mediated phosphorylation of 4EBP1 at ([…]) in human MCF7 cells xenografted into athymic nude mouse at 100 mg/kg, po after 24 hrs by Western blotting analysis relative to control; assay type: functional; settings: MCF7, 24 h
[10] = Cmax in Beagle dog at 3 mg/kg, iv; assay type: ADME, organism-based, Canis lupus familiaris; design: dose 3 mg/kg, route intravenous; settings: in vivo; method in brief: as §2
[11] = biological target: Phosphatidylinositol 4,5-bisphosphate 3-kinase catalytic subunit delta isoform (Homo sapiens, UniProt O00329); assay: Inhibition of PI3Kdelta (unknown origin)
[12] = AUC (0 to infinity) in cynomolgus monkey at 3 mg/kg, po; assay type: ADME, organism-based, Macaca fascicularis; design: dose 3 mg/kg, route oral, time infinity; settings: plasma; method in brief: as §2
[13] = Volume of distribution at steady state in Beagle dog at 3 mg/kg, iv; assay type: ADME, organism-based, Canis lupus familiaris; design: dose 3 mg/kg, route intravenous; settings: in vivo, read-out: Vdss
Mus musculus [14] = assay: In vivo inhibition of mTOR1-mediated phosphorylation of p70S6K at […] in human PC3 cells xenografted into athymic nude mouse at 100 mg/kg, po after 8 hrs by Western blotting analysis relative to control; assay type: functional; settings: PC-3, 8 h
Method in brief: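 PC-3 cells (3 × 10⁶, passages 10–14, in ice-cold HBSS) were implanted sc in 5–8 week old male nude mice. Tumors of 200–500 mg received a single oral 100 mg/kg dose. Plasma and tumor were collected at 1, 4, 8, 16, 24 and 32 h and homogenized in buffer. Lysates were pooled per group (n = 5), and phospho-proteins were measured by Western blot normalized to α-tubulin.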

[15] = Plasma protein binding in dog at 5 uM; assay type: ADME, cell-free, Canis lupus familiaris; settings: read-out: PPB (converted)
Mus musculus [16] = assay: Toxicity in athymic nude mouse assessed as body weight gain at 50 mg/kg, po relative to control; assay type: organism-based; design: dose 50 mg/kg, route oral; settings: in vivo
Mus musculus [17] = assay: In vivo inhibition of mTORC2-mediated phosphorylation of AKT at serine 473 in human PC3 cells xenografted into athymic nude mouse at 100 mg/kg, po after 16 hrs by Western blotting analysis relative to control; assay type: functional; settings: PC-3, 16 h; method in brief: as §3
[18] = Clearance in Beagle dog at 3 mg/kg, iv; assay type: ADME, organism-based, Canis lupus familiaris; design: dose 3 mg/kg, route intravenous; settings: in vivo; method in brief: as §2
[19] = Plasma protein binding in monkey at 5 uM; assay type: ADME, cell-free, Macaca mulatta; settings: rhesus monkey, read-out: PPB (converted)
Mus musculus [20] = assay: In vivo inhibition of mTORC1-mediated phosphorylation of p70S6K at […] in human MCF7 cells xenografted into athymic nude mouse at 100 mg/kg, po after 4 hrs by Western blotting analysis relative to control; assay type: functional; settings: MCF7, 4 h; method in brief: as §1
[21] = Cmax in CD rat at 3 mg/kg, po; assay type: ADME, organism-based; design: dose 3 mg/kg, route oral; settings: in vivo; method in brief: as §2

Phosphatidylinositol 4,5-bisphosphate 3-kinase catalytic subunit delta isoform, sequence (O00329 whole entry, canonical isoform): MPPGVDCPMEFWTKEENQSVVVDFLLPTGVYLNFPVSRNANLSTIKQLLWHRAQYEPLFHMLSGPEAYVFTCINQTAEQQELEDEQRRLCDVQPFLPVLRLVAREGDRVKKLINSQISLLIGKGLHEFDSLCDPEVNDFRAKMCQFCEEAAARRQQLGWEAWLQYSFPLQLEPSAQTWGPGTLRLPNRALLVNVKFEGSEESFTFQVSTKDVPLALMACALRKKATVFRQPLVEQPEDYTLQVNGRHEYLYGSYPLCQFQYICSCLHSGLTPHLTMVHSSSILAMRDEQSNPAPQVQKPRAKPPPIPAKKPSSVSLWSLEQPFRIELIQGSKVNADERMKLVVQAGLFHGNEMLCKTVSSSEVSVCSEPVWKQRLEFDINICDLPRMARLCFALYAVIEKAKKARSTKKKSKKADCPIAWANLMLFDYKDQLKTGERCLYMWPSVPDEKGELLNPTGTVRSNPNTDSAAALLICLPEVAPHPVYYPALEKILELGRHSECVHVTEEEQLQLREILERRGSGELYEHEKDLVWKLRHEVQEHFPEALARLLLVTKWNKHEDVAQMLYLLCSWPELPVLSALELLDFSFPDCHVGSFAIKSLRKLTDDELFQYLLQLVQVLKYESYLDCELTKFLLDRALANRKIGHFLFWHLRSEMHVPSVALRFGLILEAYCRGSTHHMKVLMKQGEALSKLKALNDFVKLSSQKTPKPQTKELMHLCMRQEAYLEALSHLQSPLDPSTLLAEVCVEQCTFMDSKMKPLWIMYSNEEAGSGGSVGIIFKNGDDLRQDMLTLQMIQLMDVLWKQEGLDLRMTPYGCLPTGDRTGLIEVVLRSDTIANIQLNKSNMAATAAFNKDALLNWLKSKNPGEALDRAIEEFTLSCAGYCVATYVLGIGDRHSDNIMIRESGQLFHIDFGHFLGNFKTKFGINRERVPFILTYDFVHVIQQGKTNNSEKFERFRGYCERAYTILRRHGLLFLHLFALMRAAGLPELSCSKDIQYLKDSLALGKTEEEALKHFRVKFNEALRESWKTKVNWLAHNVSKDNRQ
Tyrosine-protein kinase JAK2, sequence (O60674 whole entry): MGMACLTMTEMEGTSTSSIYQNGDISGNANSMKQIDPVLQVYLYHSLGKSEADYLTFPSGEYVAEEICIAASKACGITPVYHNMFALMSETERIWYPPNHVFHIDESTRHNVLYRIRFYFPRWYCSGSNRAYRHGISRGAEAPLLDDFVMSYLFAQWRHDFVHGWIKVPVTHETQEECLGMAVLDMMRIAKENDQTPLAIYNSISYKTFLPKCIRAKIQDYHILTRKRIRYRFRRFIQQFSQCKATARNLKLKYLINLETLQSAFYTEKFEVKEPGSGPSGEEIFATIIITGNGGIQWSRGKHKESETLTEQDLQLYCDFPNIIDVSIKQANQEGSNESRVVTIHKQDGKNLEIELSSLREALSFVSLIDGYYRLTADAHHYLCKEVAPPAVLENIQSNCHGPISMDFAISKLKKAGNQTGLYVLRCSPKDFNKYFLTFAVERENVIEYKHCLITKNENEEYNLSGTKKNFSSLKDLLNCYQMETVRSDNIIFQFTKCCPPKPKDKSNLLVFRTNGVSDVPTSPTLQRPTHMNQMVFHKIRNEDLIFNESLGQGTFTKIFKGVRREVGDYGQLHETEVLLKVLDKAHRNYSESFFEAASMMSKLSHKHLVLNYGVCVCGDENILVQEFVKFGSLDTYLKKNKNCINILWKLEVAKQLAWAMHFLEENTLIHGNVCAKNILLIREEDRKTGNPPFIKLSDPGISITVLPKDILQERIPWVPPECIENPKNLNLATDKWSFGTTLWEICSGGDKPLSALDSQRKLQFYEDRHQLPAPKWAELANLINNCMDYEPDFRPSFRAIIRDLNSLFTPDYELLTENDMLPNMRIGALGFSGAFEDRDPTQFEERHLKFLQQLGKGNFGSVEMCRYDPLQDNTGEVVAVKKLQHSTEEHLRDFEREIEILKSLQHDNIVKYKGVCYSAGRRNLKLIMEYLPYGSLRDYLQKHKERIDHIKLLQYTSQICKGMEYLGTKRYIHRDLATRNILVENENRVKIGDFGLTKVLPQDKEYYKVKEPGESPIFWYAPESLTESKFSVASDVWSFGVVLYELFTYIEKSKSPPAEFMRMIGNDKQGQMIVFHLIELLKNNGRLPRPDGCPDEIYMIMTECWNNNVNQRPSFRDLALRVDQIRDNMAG

With `Cc1c(C(=O)N2CCOc3ccc(-c4ccc(N)nc4)cc3C2)ccc(S(C)(=O)=O)c1F` the INH (Cytochrome P450 2C8) was > 20 µM, the remaining at 0.5 h [1] was 65% and the concentration at 4 h [2] was 35.9 µM. It also gave an inhibition in vivo at 100 mg/kg (Mus musculus [3]) of -3%, an inhibition in vivo at 100 mg/kg (Mus musculus [4]) of 98% and a Cmax [5] of 4.12 µM. For the same molecule, the concentration at 4 h [6] was 30.1 µM, the inhibition in vivo at 100 mg/kg (Mus musculus [7]) was 51% and the IC50 [8] was > 3.5 µM. The inhibition in vivo at 100 mg/kg (Mus musculus [9]) was -17%, the Cmax [10] was 2.28 µM and the IC50 [11] was > 5 µM. The AUC(0-inf) [12] was 0.7 µM·h, the Vd [13] was 3.15 L/kg and the inhibition in vivo at 100 mg/kg (Mus musculus [14]) was 92%. The fraction unbound at 5 µM [15] was 0.11, the Activity (Mus musculus [16]) was 2.2% and the inhibition in vivo at 100 mg/kg (Mus musculus [17]) was 55%. It also gave a clearance [18] of 9.97 mL/min/kg, a fraction unbound at 5 µM [19] of 0.1 and an inhibition in vivo at 100 mg/kg (Mus musculus [20]) of 85%. For the same molecule, the Cmax [21] was 0.707 µM.

— ChEMBL document CHEMBL2331117 (J Med Chem, 2013)
